DENV2 CPE: DENV2-induced cell death inhibition; DENV2-infected cells, cytopathic effect rescue, plate reader; CPE inhibition, % at 9.99 µM; hit rate 1.7% among 350,000; in the data active = CPE inhibition above about 20%, passing the limit was not always enough; inconclusive = no clear call, values can overlap the other calls; tested in BHK-21 cells;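 also: 0% = median of neutral control wells and 100% = median of positive control wells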
SIRT5 inh: blocks human SIRT5 desuccinylation of peptide; inhibition, % at 15 µM; AID 652115; hit rate 1.1% among 330,000; Purified SirT5, succinyl-peptide AMC, trypsin-coupled fluorescence; in the data active = inhibition above about 15%; inconclusive = no clear call, values can overlap the other calls
CAL PDZ FP-1: inhibitors of human CAL PDZ peptide binding. AID 602252. purified CAL PDZ, TMR-peptide fluorescence polarization, 1 h. Q9HD26. inhibition, % at 24.9 µM. hit rate 0.92% among 300,000;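 active = mean inhibition of at least 30% with at least half of replicates also reaching 30%; inconclusive = no clear call, values can overlap the other calls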;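 also: 0% = DMSO neutral control and 100% = excess unlabeled competitor peptide PRC23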
ERAP1 HTS inh: ERAP1 (human) enzyme inhibition; Q9NZ08; recombinant ERAP1, Leu-AMC fluorescence, 60 min; inhibition, % at 10.7 µM; hit rate 0.15% among 340,000; AID 652197;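 active = mean replicate inhibition of at least 30%, or all replicates individually reaching that 30% level; inactive = mean below 30% and not every replicate reaching it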;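 also: 0% = neutral control wells and 100% = L-leucinethiol positive control wells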
Target sequence (Q9NZ08 whole entry, looked up): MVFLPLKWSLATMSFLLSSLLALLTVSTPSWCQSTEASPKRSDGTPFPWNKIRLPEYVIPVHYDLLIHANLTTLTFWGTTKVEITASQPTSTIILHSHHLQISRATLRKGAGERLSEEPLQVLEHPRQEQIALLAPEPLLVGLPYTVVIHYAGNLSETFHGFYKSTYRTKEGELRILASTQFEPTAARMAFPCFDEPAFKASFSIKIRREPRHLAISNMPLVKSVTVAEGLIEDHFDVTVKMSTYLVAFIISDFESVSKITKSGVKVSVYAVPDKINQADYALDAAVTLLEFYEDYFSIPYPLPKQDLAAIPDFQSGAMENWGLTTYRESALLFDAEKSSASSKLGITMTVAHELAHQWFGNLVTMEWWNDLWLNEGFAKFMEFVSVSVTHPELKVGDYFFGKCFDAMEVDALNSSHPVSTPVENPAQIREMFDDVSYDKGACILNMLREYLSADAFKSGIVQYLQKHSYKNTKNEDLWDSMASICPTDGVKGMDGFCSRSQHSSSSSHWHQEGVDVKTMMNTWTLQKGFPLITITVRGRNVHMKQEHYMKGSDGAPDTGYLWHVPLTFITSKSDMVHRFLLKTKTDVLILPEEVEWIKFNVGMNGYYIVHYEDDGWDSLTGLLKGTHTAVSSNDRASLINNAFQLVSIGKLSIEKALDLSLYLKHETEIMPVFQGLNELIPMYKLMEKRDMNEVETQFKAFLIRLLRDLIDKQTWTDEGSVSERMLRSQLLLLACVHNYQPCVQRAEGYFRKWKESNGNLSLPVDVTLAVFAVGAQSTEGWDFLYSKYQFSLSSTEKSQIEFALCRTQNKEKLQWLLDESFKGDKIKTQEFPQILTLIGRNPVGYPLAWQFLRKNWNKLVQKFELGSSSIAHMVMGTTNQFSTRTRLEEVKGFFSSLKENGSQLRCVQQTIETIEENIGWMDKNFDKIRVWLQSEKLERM
S100A4 MyoIIA: inhibitors of human S100A4 binding to myosin IIA peptide; P26447; S100A4/TAMRA-MyoIIA peptide fluorescence polarization; inhibition, % at 10.7 µM; hit rate 0.14% among 360,000;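 active = mean inhibition of at least 70% across replicates, with every replicate also reaching that level; inconclusive = mean inhibition reaches 70% but some replicates fall short; inactive = mean inhibition below 70%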
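Material: S100A4 monomer (human). Medium: Calcium-containing HEPES buffer, pH 7.2. Probe or stimulus: labelled myosin peptide probe, 5 nM. Compound dosing: one concentration per compound. Timing: polarization read 5 min after assay mix addition, stable 5–60 min. Benchmarks: DMSO as neutral control, TFP as positive control.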
CAL PDZ FP-2: blocks peptide binding to human CAL PDZ domain. purified CAL PDZ, TMR-peptide fluorescence polarization, 1 h. inhibition, % at 20 µM. hit rate 0.02% among 330,000. AID 504414;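 active = highest replicate inhibition of at least 40%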;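 also: plate controls were DMSO neutral control wells for no effect and unlabeled competitor peptide control wells for full effect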
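Control set: unlabelled peptide and DMSO controls / Material: purified CerCALP PDZ construct / Timing: 1 h incubation at room temperature before polarization reading / Doses: 20 µM, one dose / Detection: fluorescence polarization (mP)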
Starred values were filed as active, the others as inactive; u = inconclusive; x = not tested or not shown; + = active, no number. In the library only some 2.9% were active in any assay of this set; here they are far more common.

SMILES	DENV2 CPE	SIRT5 inh	CAL PDZ FP-1	ERAP1 HTS inh	S100A4 MyoIIA	CAL PDZ FP-2
C[C@@H]1CN([C@@H](C)CO)C(=O)c2cccc(NC(=O)C3CC3)c2O[C@@H]1CN(C)S(=O)(=O)c1cccs1	-7	-3	x	0	-4	x
CCSc1nsc(NC(=O)Nc2cccc(F)c2)n1	-14	-9	70*	-2	4	8
CCC(=O)Nc1ccc2c(c1)C(=O)N(C)[C@H]1CC[C@@H](CC(=O)Nc3cccc(OC)c3)O[C@@H]1CO2	11	-2	x	0	-2	x
Cc1ccc(S(=O)(=O)N(C)C[C@@H]2OCCCC[C@@H](C)Oc3ccc(NC(=O)c4ccccc4)cc3C(=O)N([C@@H](C)CO)C[C@H]2C)cc1	14	3	x	2	0	x
O=S(=O)(c1ccccc1)N1[C@@H]2CNC[C@H]1C2c1ccc(-c2ccc(F)cc2)cc1 (stereo partly specified)	7	x	x	x	x	x
Cc1cc(SCC(=O)OCC(=O)N(C)C2CCS(=O)(=O)C2)c(C)cc1Br (stereo unspecified)	5	19*	-3	2	-2	-1
C[C@@H](CN1C2=NC[C@H](Cc3ccc(O)cc3)N2C[C@H]1Cc1ccc(O)cc1)NC(=O)CCC1CCCCC1	-13	x	-3	x	-2	-1
CCn1ncc(Br)c1C(=O)Nc1cccc(F)c1	-1	1	33*	-1	2	23
C[C@@H]1CCCCO[C@@H](CN(C)C(=O)Nc2ccc(F)cc2)[C@H](C)CN([C@H](C)CO)C(=O)c2cc(NC(=O)c3ccncc3)ccc2O1	27*	3	x	-1	35	x
C[C@H](CO)N1C[C@H](C)[C@H](CN(C)Cc2ccc3c(c2)OCCN3C)OCc2ccccc2-c2c(n(C)c3ccccc23)C1=O	-3	3	x	2	-12	x
C[C@@H]1CN([C@H](C)CO)C(=O)c2cc(NC(=O)Nc3ccc4c(c3)OCO4)ccc2O[C@@H](C)CCCCO[C@H]1CN(C)Cc1ccc(C(F)(F)F)cc1	3	0	x	-1	6	x
O=C(NC[C@@H]1N[C@@H](CO)[C@H]1c1ccc(C2=CCCCC2)cc1)c1cccc(F)c1	-8	3	x	x	x	x
CC(=O)c1ccc(OCCCC(=O)NC2CCCc3ccccc32)cc1 (stereo unspecified)	22*	x	-2	6	-17	0
N=c1c(C(=O)NCC2CCCO2)cc2c(=O)n3ccccc3nc2n1C1CCCCC1 (stereo unspecified)	3	-14	-1	121*	2	0
NC(=O)c1ccc(NC(=O)COC(=O)C2CCN(S(=O)(=O)c3cccs3)CC2)cc1	-4	-5	130*	-1	-2	0
COc1ccc(NC(=O)N(C)C[C@H]2Oc3ncc(C#CC(C)C)cc3C(=O)N([C@H](C)CO)C[C@H]2C)cc1	-8	3	x	1	16	x
C[C@H](CO)N1C[C@H](C)[C@@H](CN(C)Cc2ccncc2)Oc2ccc(NC(=O)Cc3cn(C)c4ccccc34)cc2C1=O	-2	3	x	4	-3	x
Cc1ccc(S(=O)(=O)c2nnn3c2nc(N2CCOCC2)c2ccccc23)cc1C	25*	0	x	4	-2	-1
CC(C)NC(=O)Nc1ccc2c(c1)C(=O)N([C@H](C)CO)C[C@@H](C)[C@H](CN(C)Cc1ccc3c(c1)OCO3)O2	-6	0	x	0	-52	x
COc1ccc(CCN=C(N)C(C)c2ccccc2)cc1OC (stereo unspecified)	-3	-5	x	1	5	0
CC(C)(C)C(=O)CSc1ncnc2c1cnn2Cc1ccccc1	-2	15*	-2	-1	2	1
O=C(CCCl)Nc1nnc(SCC(=O)NC2CCCC2)s1	0	60*	-5	2	0	-1
CNC[C@@H]1Oc2ncc(-c3ccccc3C)cc2C(=O)N([C@H](C)CO)C[C@@H]1C	2	1	x	2	3	x
CCN(CC)CCCNC(=O)c1cn(CC(C)C)c(=O)c2c1c1ccccc1n2C	7	-8	50*	-1	-4	-1
C[C@H]1CN([C@@H](C)CO)C(=O)Cc2cc(NC(=O)Cn3cnnn3)ccc2O[C@H]1CN(C)Cc1ccncc1	1	-3	0	4	-11	0
SMILES	DENV2 CPE	SIRT5 inh	CAL PDZ FP-1	ERAP1 HTS inh	S100A4 MyoIIA	CAL PDZ FP-2
C[C@H]1CN([C@@H](C)CO)C(=O)c2cccc(NC(=O)c3nc4ccccc4s3)c2O[C@H]1CN(C)Cc1ccc(C(F)(F)F)cc1	u	27*	x	-2	10	x
COc1cccc(NC(=O)N[C@@H]2C=C[C@@H](CC(=O)NCc3ccccn3)O[C@@H]2CO)c1	-1	-3	x	1	7	x
C[C@@H]1CN([C@H](C)CO)C(=O)c2cc(NC(=O)CCCN(C)C)ccc2O[C@@H](C)CCCCO[C@@H]1CN(C)Cc1ccc(C(=O)O)cc1	2	-1	x	0	9	x
COc1ccccc1NC(=O)N1CCCCN2[C@H](CO)[C@@H](c3ccc(C#CC4CCCC4)cc3)[C@H]2C1	0	8	x	4	-9	x
O=C(CCC(=O)Nc1ccc(Br)cc1)N/N=C/c1ccccc1O	7	-7	+	-4	-2	-2
CC(C)NC(=O)N(C)C[C@H]1Oc2ccc(NC(=O)Nc3cccc4ccccc34)cc2CC(=O)N([C@@H](C)CO)C[C@H]1C	-4	3	x	-2	-1	x
COc1cccc(S(=O)(=O)Nc2ccc3c(c2)C(=O)N(C)C[C@@H](OC)[C@@H](C)CN(C(=O)Cc2cccnc2)[C@H](C)CO3)c1	52*	x	x	1	1	x
CN(Cc1ccccc1)C(=O)c1cccc(NC(=O)Cc2ccc(NC(=O)C3CCCN(C(=O)CCc4ccccc4)C3)cc2)c1 (stereo unspecified)	64*	-3	11	0	-8	-1
CCC(=O)N1[C@@H](CO)[C@@H]2c3ccccc3N(C(=O)c3cccc(OC)c3)C[C@@H]21	x	7	x	x	x	x
Cc1ccc(S(=O)(=O)NC(CC(C)C)C(=O)N2CC(C)OC(C)C2)cc1 (stereo unspecified)	2	-3	75*	-1	-8	0
O=C(Nc1ccc(Cl)c(Cl)c1)N[C@H]1CC[C@@H](CCn2cc(C3CC3)nn2)O[C@H]1CO	-5	-7	x	-2	1	x
O=C(Cc1n[nH]c(=O)c2ccccc12)N1CCN(c2ccc(F)cc2)CC1	-10	x	-4	-2	5	0
CN1C(=O)c2cc(NC(=O)Nc3ccccc3)ccc2OC[C@@H]2O[C@H](CC(=O)O)CC[C@@H]21	-6	-6	x	x	x	x
O=C(CN1CCN(C(=O)c2cc(C3CC3)nn2-c2ccccc2)CC1)Nc1ccc(F)cc1	6	0	x	1	-1	x
CC(/C=C/c1ccco1)=N/NC(=O)c1ccc(C)nc1	8	x	-3	x	3	0
Cc1ccc(S(=O)(=O)Nc2ccc3c(c2)C(=O)N([C@H](C)CO)C[C@H](C)[C@H](CN(C)S(=O)(=O)c2c(C)noc2C)OCCCC[C@H](C)O3)cc1	31*	14	x	-1	-15	x
O=C(CSc1cc(Cl)ccc1Cl)NC1CCCc2ccccc21 (stereo unspecified)	x	-1	-6	-3	-2	-3
CN(C)CC(=O)N1[C@@H](C#N)[C@H](c2ccc(-c3ccccc3F)cc2)[C@@H]1CO	-4	-6	x	0	8	x

Screening results from PubChem.
